ChEMBL document CHEMBL2390929, “New nitric oxide donating 1,2,4-triazole/oxime hybrids: synthesis, investigation of anti-inflammatory, ulceroginic liability and antiproliferative activities” (Bioorg Med Chem, 2013)

Tests used:
T47D = test: Cytotoxicity against human T47D cells assessed as cell growth at 10^-5 M after 48 hrs by SRB assay; type: functional; details: read-out: Activity
Procedure, shortened: (§1)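 NCI-60 one-dose screen across nine tumour subpanels. Each agent added once at 10^-5 M, cultures incubated 48 h. Endpoint is sulforhodamine B protein staining read spectrophotometrically. Output is percent growth of treated cells relative to untreated controls.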

PC-3 = test: Cytotoxicity against human PC3 cells assessed as cell growth at 10^-5 M after 48 hrs by SRB assay; type: functional; details: PC-3, 48 h, read-out: Activity
Procedure, shortened: (§2)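 NCI 60-cell-line primary one-dose screen across nine tumour subpanels. Compound added at a single concentration of 10^-5 M and cultures incubated 48 h. Endpoint was sulforhodamine B protein staining read spectrophotometrically, with growth expressed as percent of untreated control cells.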

TK-10 = test: Cytotoxicity against human TK10 cells assessed as cell growth at 10^-5 M after 48 hrs by SRB assay; type: functional; details: TK-10, 48 h, read-out: Activity; procedure, shortened: as §1
Malme-3M = test: Cytotoxicity against human MALME-3M cells assessed as cell growth at 10^-5 M after 48 hrs by SRB assay; type: functional; details: read-out: Activity; procedure, shortened: as §2
KM12 = test: Cytotoxicity against human KM12 cells assessed as cell growth at 10^-5 M after 48 hrs by SRB assay; type: functional; details: KM12, 48 h, read-out: Activity; procedure, shortened: as §2
HT-29 = test: Cytotoxicity against human HT-29 cells assessed as cell growth at 10^-5 M after 48 hrs by SRB assay; type: functional; details: HT-29, 48 h, read-out: Activity; procedure, shortened: as §2
HCT-116 = test: Cytotoxicity against human HCT116 cells assessed as cell growth at 10^-5 M after 48 hrs by SRB assay; type: functional; details: HCT-116, 48 h, read-out: Activity; procedure, shortened: as §2
HCC 2998 = test: Cytotoxicity against human HCC2998 cells assessed as cell growth at 10^-5 M after 48 hrs by SRB assay; type: functional; details: HCC 2998, 48 h, read-out: Activity; procedure, shortened: as §2
NCI-H322M = test: Cytotoxicity against human NCI-H322M cells assessed as cell growth at 10^-5 M after 48 hrs by SRB assay; type: functional; details: read-out: Activity; procedure, shortened: as §2
HOP-92 = test: Cytotoxicity against human HOP92 cells assessed as cell growth at 10^-5 M after 48 hrs by SRB assay; type: functional; details: HOP-92, 48 h, read-out: Activity; procedure, shortened: as §2
[1] = Cytotoxicity against human EKVX cells assessed as cell growth at 10^-5 M after 48 hrs by SRB assay; type: functional; details: read-out: Activity; procedure, shortened: as §2
MOLT-4 = test: Cytotoxicity against human MOLT4 cells assessed as cell growth at 10^-5 M after 48 hrs by SRB assay; type: functional; details: MOLT-4, 48 h, read-out: Activity; procedure, shortened: as §2
CCRF-CEM = test: Cytotoxicity against human CCRF-CEM cells assessed as cell growth at 10^-5 M after 48 hrs by SRB assay; type: functional; details: read-out: Activity; procedure, shortened: as §2
Rattus norvegicus = test: Gastrointestinal toxicity in albino rat assessed as histopathological analysis at 0.28 mmol/kg, po using haematoxylin and eosin staining by light microscopic analysis; type: organism-based; details: in vivo
Procedure, shortened: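 Adult male albino rats (120–140 g, Minia University), groups of four, fasted 24 h with water allowed. Oral dose 0.28 mmol/kg suspended in 0.5% aqueous CMC; vehicle-only controls. Gastric sections dewaxed, stained with haematoxylin 5–7 min, differentiated in 1% HCl/70% alcohol, counterstained with 1% eosin 10 min. Cleared in xylene, mounted, examined by light microscopy at ×400.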

Compound	growth at 10 µM (T47D) [%]	growth at 10 µM (PC-3) [%]	growth at 10 µM (TK-10) [%]	growth at 10 µM (Malme-3M) [%]	growth at 10 µM (KM12) [%]	growth at 10 µM (HT-29) [%]	growth at 10 µM (HCT-116) [%]	growth at 10 µM (HCC 2998) [%]	growth at 10 µM (NCI-H322M) [%]	growth at 10 µM (HOP-92) [%]	growth at 10 µM [1] [%]	growth at 10 µM (MOLT-4) [%]	growth at 10 µM (CCRF-CEM) [%]	Activity (Rattus norvegicus)
COc1ccc(-c2nnc(SC/C(=N/O)c3ccccc3)n2-c2ccccc2)cc1OC	90.1	91.6	123	93.7	99.8	97.5	92	114	103	86.5	101	81.8	84.4	
COc1cc(-c2nnc(SC/C(=N/O)c3ccccc3)n2-c2ccccc2)cc(OC)c1OC	88.8	92.1	116	95.3	108	99.5	92.7	108	104	81.2	97.9	81.7	88.5	
CCn1c(SC/C(=N/O)c2ccccc2)nnc1-c1ccc(OC)c(OC)c1	99.6	101	106	94.8	100	100	108	104	99.4	107	102	87.4	98	Non-toxic
COc1ccc(-c2nnc(SC/C(=N/O)c3ccccc3)n2-c2ccccc2)cc1	86	86.4	113	96.5	112	95.1	93.2	112	102	101	102	70.3	83.5	
C=CCn1c(SC/C(=N\O)c2ccccc2)nnc1-c1ccc(OC)c(OC)c1	90.4	96.5	112	92.5	106	93.5	112	100	96.6	81.9	101	85.3	98.3	
O/N=C(/CSc1nnc(-c2ccccc2)n1-c1ccccc1)c1ccccc1	98	82.8		100	97.5	91.6	92.3	121			95.4	84.8	91	
CCn1c(SC/C(=N/O)c2ccccc2)nnc1-c1ccccc1	120	81.2		98.7	110	104	101	96.6		62.5	90.6	94.8	88.9	
